Laboratory results as given in ChEMBL document CHEMBL1135661, “Design of noncovalent inhibitors of human cathepsin L. From the 96-residue proregion to optimized tripeptides” (J Med Chem, 2002).
Peptide text beside a SMILES is read from it. * marks the point of attachment. Phenylacetyl(4-Ph) = O=C(Cc1ccc(-c2ccccc2)cc1)*

How the values were obtained:
[1] = target: Procathepsin L (Homo sapiens, UniProt P07711); experiment: Inhibitory activity against human Cathepsin L
[2] = target: Cathepsin B (Homo sapiens, UniProt P07858); experiment: Specificity of Cathepsin B inhibition by the compound
How it was run: (§1)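 Recombinant human cathepsins B and K were expressed in Pichia pastoris and stored inhibited with MMTS or HgCl2 (B at 4 °C, K at −80 °C). Both were reactivated with 2 mM DTT and E-64 titrated. Cbz-Phe-Arg-MCA was kept well below KM, at 25 °C, pH 6.0 (50 mM phosphate, 5 mM EDTA, 0.2 M NaCl, 3% DMSO). Read-out was fluorescence at 380/440 nm. Ki came from 1/vs vs [I] plots or slow-binding analysis.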

[3] = target: T1, Cathepsin K (Homo sapiens, UniProt P43235); experiment: Specificity of Cathepsin K inhibition by the compound; how it was run: as §1
T1 sequence (P43235 whole entry): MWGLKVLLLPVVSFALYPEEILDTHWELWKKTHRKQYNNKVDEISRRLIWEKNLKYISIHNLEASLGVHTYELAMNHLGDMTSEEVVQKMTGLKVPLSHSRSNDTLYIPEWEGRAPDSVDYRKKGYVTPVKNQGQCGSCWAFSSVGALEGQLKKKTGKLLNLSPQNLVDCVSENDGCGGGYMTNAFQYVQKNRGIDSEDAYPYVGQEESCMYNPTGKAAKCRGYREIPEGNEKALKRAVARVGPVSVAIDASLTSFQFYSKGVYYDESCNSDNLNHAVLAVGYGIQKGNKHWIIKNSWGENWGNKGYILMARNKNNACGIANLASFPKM

Chain of Procathepsin L (P07711 whole entry): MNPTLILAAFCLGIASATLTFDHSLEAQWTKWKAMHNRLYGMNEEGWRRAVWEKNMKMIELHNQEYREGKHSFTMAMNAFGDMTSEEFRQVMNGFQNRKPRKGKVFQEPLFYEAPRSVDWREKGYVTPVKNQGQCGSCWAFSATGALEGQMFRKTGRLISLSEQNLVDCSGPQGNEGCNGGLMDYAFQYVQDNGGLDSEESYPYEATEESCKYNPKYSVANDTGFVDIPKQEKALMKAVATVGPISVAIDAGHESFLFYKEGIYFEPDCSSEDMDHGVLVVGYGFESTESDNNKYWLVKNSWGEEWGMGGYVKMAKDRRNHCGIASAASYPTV

Structure (SMILES) | Ki [1] | Ki [2] | Ki [3]
N=C(N)NCCC[C@H](NC(=O)[C@H](CS)NC(=O)Cc1ccc(-c2ccccc2)cc1)C(=O)N[C@@H](Cc1c[nH]c2ccccc12)C(=O)NCCc1ccccc1 | 67 nM | 560 nM | 1000 nM
N=C(N)NCCC[C@H](NC(=O)[C@H](CS)NC(=O)Cc1ccc(-c2ccccc2)cc1)C(=O)N[C@@H](CC1CCCCC1)C(=O)NCCc1ccccc1 | 160 nM | – | –
N=C(N)NCCC[C@H](NC(=O)[C@H](CCCN=C(N)N)NC(=O)[C@H](CS)NC(=O)Cc1ccc(-c2ccccc2)cc1)C(=O)NCCc1ccccc1 | 3900 nM | – | –
CSC[C@@H](NC(=O)Cc1ccc(-c2ccccc2)cc1)C(=O)N[C@@H](CCCN=C(N)N)C(=O)N[C@@H](CC(C)C)C(=O)NCCc1ccccc1 | 270 nM | – | –
N=C(N)NCCC[C@H](NC(=O)[C@H](CS)NC(=O)Cc1ccc(-c2ccccc2)cc1)C(=O)N[C@@H](Cc1ccc(O)cc1)C(=O)NCCc1ccccc1 | – | 15000 nM | 2900 nM
CSCC[C@H](NC(C)=O)C(=O)N[C@@H](CC(N)=O)C(=O)NCC(=O)N[C@@H](Cc1ccccc1)C(=O)N[C@@H](CCC(N)=O)C(N)=O (Ac-MNGFQ-NH2) | > 100000 nM | – | –
N=C(N)NCCC[C@H](NC(=O)[C@H](CS)NC(=O)Cc1ccc(-c2ccccc2)cc1)C(=O)N[C@@H](Cc1ccc(-c2ccccc2)cc1)C(=O)NCCc1ccccc1 | 270 nM | – | –
CSC[C@H](NC(=O)Cc1ccc(-c2ccccc2)cc1)C(=O)NCC(=O)N[C@@H](Cc1ccccc1)C(=O)N[C@@H](Cc1ccccc1)C(N)=O ({Phenylacetyl(4-Ph)}-C(Me)GFF-NH2) | 930 nM | – | –
NC(=O)C[C@H](NC(=O)Cc1ccc(-c2ccccc2)cc1)C(=O)N[C@H](CCCN=C(N)N)C(=O)N[C@@H](Cc1ccccc1)C(=O)NC(Cc1ccccc1)C(N)=O (some centres not stated) | 38000 nM | – | –
N=C(N)NCCC[C@@H](NC(=O)[C@H](CO)NC(=O)Cc1ccc(-c2ccccc2)cc1)C(=O)N[C@@H](Cc1ccccc1)C(=O)N[C@@H](Cc1ccccc1)C(N)=O | 74000 nM | – | –
CC[C@H](NC(=O)[C@H](CCCN=C(N)N)NC(=O)[C@H](CS)NC(=O)Cc1ccc(-c2ccccc2)cc1)C(=O)NCCc1ccccc1 | 210 nM | – | –
N=C(N)NCCC[C@@H](NC(=O)[C@H](CS)NC(=O)Cc1ccc(-c2ccccc2)cc1)C(=O)N[C@@H](Cc1ccccc1)C(=O)N[C@@H](Cc1ccccc1)C(N)=O (stereo in doubt; 4) | 170 nM | – | –
N=C(N)NCCC[C@H](NC(=O)[C@H](CS)NC(=O)Cc1ccc(-c2ccccc2)cc1)C(=O)N[C@@H](Cc1ccc2ccccc2c1)C(=O)NCCc1ccccc1 | 160 nM | – | –
CSCC[C@H](NC(=O)[C@H](CCCN=C(N)N)NC(=O)[C@@H](CSC)NC(=O)Cc1ccc(-c2ccccc2)cc1)C(=O)NCCc1ccccc1 | 240 nM | – | –
